The values that follow come from ChEMBL document CHEMBL4261524, “Succinct synthesis of saturated hydroxy fatty acids and in vitro evaluation of all hydroxylauric acids on FFA1, FFA4 and GPR84” (Medchemcomm, 2017).

The EC50 is the concentration needed to bring the measured effect to its halfway point.

In assay [1] the target is T1, Free fatty acid receptor 4 (Homo sapiens, UniProt Q5NUL3).
T1 sequence (Q5NUL3 whole entry): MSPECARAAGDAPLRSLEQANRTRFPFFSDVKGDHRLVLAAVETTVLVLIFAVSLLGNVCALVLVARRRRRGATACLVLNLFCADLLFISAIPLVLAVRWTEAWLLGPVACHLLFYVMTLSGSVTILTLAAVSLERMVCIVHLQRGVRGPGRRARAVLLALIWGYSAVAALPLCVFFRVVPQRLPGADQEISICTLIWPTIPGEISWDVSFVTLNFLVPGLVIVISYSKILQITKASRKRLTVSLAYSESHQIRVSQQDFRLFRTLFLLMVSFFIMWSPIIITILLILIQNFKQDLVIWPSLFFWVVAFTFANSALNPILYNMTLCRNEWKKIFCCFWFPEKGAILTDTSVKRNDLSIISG
In words: Agonist activity at N-terminal FLAG-tagged/C-terminal eYFP-fused human FFA4 receptor expressed in HEK293T cells assessed as induction of beta-arrestin-2 recruitment after 5 mins by BRET assay. The assay is classed as functional, cell-based.

For assay [2], the target named is T2, Free fatty acid receptor 1 (Homo sapiens, UniProt O14842). In words: Agonist activity at N-terminal FLAG-tagged/C-terminal eYFP-fused human FFA1 receptor expressed in HEK293T cells assessed as induction of beta-arrestin-2 recruitment after 15 mins by BRET assay. The assay is classed as functional, cell-based.
For assay [3], the target named is T3, G-protein coupled receptor 84 (Homo sapiens, UniProt Q9NQS5). In words: Agonist activity at N-terminal FLAG-tagged/C-terminal eYFP-fused human GPR84 expressed in CHO cell membranes assessed as induction of [35S]GTPgammaS binding after 1 hr by liquid scintillation counting method. The assay is classed as functional. In outline: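 Membranes were prepared from FLAG-GPR84-eYFP-expressing cells by homogenization in 10 mM Tris-HCl pH 7.4 with 0.1 mM EDTA, a 1000 × g spin to clear debris, then a 38 000 × g pellet. 10 μg membrane was incubated 1 h at 30 °C in HEPES/MgCl2/NaCl buffer, pH 7.5, with 0.05% fatty-acid-free BSA, 1 μM GDP and 0.1 nM [35S]GTPγS. Binding was read on GF/C filters by scintillation counting; means ± SEM, n ≥ 3.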

The target of assay [4] is T2, Free fatty acid receptor 1. Put plainly: Agonist activity at N-terminal FLAG-tagged/C-terminal eYFP-fused human FFA1 receptor expressed in HEK293T cells assessed as induction of beta-arrestin-2 recruitment at 100 uM after 15 mins by BRET assay relative to control. The format is functional, cell-based. A general note: Recruitment of arrestin is a read-out of receptor activation apart from second messengers.

Assay [5] concerns the target T2, Free fatty acid receptor 1. In words: Agonist activity at N-terminal FLAG-tagged/C-terminal eYFP-fused human FFA1 receptor expressed in Flp-In T-Rex 293 cells assessed as induction of Ca2+ mobilization after 45 mins by Fura2-AM dye-based fluorescence assay. The assay is classed as functional, cell-based. On the technique in general: A change in cytosolic calcium serves as a functional read-out for many receptors and channels.

The target of assay [6] is T3, G-protein coupled receptor 84. Put plainly: Agonist activity at N-terminal FLAG-tagged/C-terminal eYFP-fused human GPR84 expressed in CHO cell membranes assessed as inhibition of forskolin-induced cAMP accumulation preincubated for 20 mins followed by forskolin-induction and measured after 20 mins. The format is functional, cell-based. (In general: Cyclic AMP is a second messenger, typically raised through Gs and lowered through Gi signalling.)

The target is the same in assay [7]. Put plainly: Agonist activity at N-terminal FLAG-tagged/C-terminal eYFP-fused human GPR84 expressed in CHO cell membranes assessed as inhibition of forskolin-induced cAMP accumulation up to 100 uM preincubated for 20 mins followed by forskolin-induction and measured after 20 mins. The assay is classed as functional, cell-based.

Calls of active or inactive are those of the source. The rule behind the calls is not given here.

T3 sequence (Q9NQS5 whole entry, the tested form may be a part): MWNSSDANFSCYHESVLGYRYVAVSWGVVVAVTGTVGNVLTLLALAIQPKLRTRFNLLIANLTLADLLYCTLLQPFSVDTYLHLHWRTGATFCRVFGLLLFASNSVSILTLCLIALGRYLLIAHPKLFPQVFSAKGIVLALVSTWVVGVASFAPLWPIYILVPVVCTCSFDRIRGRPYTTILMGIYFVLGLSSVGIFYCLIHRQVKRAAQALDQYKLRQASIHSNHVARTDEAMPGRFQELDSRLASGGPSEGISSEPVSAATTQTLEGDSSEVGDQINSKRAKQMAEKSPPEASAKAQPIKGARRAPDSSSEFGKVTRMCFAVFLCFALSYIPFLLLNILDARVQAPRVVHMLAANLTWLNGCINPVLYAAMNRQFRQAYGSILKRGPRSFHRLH
T2 sequence (O14842 whole entry, the tested form may be a part): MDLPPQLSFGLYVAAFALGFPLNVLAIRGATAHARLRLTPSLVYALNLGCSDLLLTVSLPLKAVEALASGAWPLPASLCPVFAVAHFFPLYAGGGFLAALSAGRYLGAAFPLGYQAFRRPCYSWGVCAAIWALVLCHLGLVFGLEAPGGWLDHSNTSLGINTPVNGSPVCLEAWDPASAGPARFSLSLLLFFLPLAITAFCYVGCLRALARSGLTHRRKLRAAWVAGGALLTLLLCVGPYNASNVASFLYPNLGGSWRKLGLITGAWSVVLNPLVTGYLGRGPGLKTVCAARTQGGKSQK

Take `CC(O)CCCCCCCCCC(=O)O` (centres undefined): the EC50 in assay [1], in assay [2] and in assay [3] was greater than 100 µM in each case.
`CCCCCCCCCC(O)CC(=O)O` (centres undefined): the concentration giving a half-maximal response (EC50) was greater than 100 µM in assay [1], greater than 100 µM in assay [2] and 5.25 µM in assay [3]. Further, in assay [4], the Activity was less than 25%.
Consider `CCCCCCC(O)CCCCC(=O)O` (centres undefined), for which the half-maximal effective concentration (EC50) in assay [1] is greater than 100 µM; in assay [2], 18.6 µM; in assay [3] it was greater than 100 µM.
As to `CCCCCC[C@@H](O)C/C=C\CCCCCCCC(=O)O`, the EC50 was 1.32 µM in assay [1] and 11.5 µM in assay [5].
As for `CCC(O)CCCCCCCCC(=O)O` (centres undefined), the half-maximal effective concentration (EC50) in assay [1], in assay [2] and in assay [3] was greater than 100 µM each time.
In the case of `CCCC(O)CCCCCCCC(=O)O` (centres undefined), the EC50 in assay [1], in assay [2] and in assay [3] was greater than 100 µM in each case.
As for `CCCCCCCCC(O)CCC(=O)O` (centres undefined), the EC50 was greater than 100 µM in assay [1], greater than 100 µM in assay [2] and 38 µM in assay [3].
`CCCCCCC(O)CCCCCCCCCCC(=O)O` (centres undefined): the concentration giving a half-maximal response (EC50) in assay [1] is 1.74 µM.
For the compound `O=C(O)CCCCCCCCCCCO`, the results for the EC50 in assay [1], in assay [2] and in assay [3] were greater than 100 µM, greater than 100 µM and 20.9 µM, respectively.
Take `CCCCCCCCCCC(O)C(=O)O` (centres undefined): the EC50 in assay [1] is greater than 100 µM; in assay [2], 6.76 µM; in assay [3], 12.9 µM.
For the compound `CCCCCCCCCCCC(=O)O` [DODECANOATE], the EC50 in assay [1] was 7.59 µM; in assay [6] it was 8.71 µM; in assay [5], 11.5 µM; in assay [3], 10.5 µM. Also, in assay [7], the inhibition entry was “inactive”.
For the compound `O=C(O)CCCCCCCCCCCCCCCO`, the EC50 was 1.7 µM in assay [1] and 20.9 µM in assay [5].
Consider `CCCCCCCC(O)CCCC(=O)O` (centres undefined), for which the EC50 in assay [1], in assay [2] and in assay [3] was greater than 100 µM each time.
`CCCCC(O)CCCCCCC(=O)O` (centres undefined): the EC50 in assay [1], in assay [2] and in assay [3] was greater than 100 µM throughout.
Turning to `CCCCCC(O)CCCCCC(=O)O` (centres undefined), the EC50 in assay [1], in assay [2] and in assay [3] was greater than 100 µM each time.
